Assay results published in ChEMBL document CHEMBL4028876, “Discovery of a Novel Piperidine-Based Inhibitor of Cholesteryl Ester Transfer Protein (CETP) That Retains Activity in Hypertriglyceridemic Plasma” (J Med Chem, 2017).
Blank lines part the entries; values can stand above or below the molecule they belong to.

Legend:
[1] = molecular target: T1, Cholesteryl ester transfer protein (Homo sapiens, UniProt P11597); assay: Inhibition of CETP in human plasma measured every 30 mins for 120 mins by fluorescence method
T1 sequence (P11597 whole entry): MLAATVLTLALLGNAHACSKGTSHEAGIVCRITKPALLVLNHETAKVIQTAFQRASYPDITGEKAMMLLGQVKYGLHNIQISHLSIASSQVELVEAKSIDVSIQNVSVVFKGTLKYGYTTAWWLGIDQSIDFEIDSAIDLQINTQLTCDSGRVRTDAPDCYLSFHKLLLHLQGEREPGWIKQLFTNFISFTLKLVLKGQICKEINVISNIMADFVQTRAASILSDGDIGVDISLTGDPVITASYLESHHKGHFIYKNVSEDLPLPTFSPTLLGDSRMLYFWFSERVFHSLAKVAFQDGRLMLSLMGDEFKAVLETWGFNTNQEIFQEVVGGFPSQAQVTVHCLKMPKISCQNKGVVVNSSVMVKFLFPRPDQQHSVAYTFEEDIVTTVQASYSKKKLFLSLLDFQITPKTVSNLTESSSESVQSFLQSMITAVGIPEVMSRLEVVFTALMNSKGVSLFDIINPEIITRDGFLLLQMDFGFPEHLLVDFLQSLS
Outline: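 Pooled EDTA plasma from healthy male donors (final 50%) with compound in DMSO (final 1%). The reaction is started with fluorescent donor solution. Activity is the 30–90 min slope. IC50 is fitted to duplicate wells by a logistic equation.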

[2] = 1-Octanol-phosphate buffered saline partition coefficient, log D of compound at […] by tandem mass spectrometry method; assay type: physicochemical
[3] = Half life in Sprague-Dawley rat at 1 mg/kg, iv or 3 mg/kg, po by LC-ESI-MS/MS analysis; assay type: ADME, organism-based; details: in vivo
Outline: (§1)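 Conscious 7-week-old male Sprague-Dawley rats on standard diet with free water. Dosing is 1 mg/kg iv bolus in N-methylpyrrolidin-2-one/PEG 200, or 3 mg/kg oral suspension in 0.5% aqueous methylcellulose. Blood is sampled at various time points after administration.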

[4] = Clearance in Sprague-Dawley rat plasma at 1 mg/kg, iv or 3 mg/kg, po by LC-ESI-MS/MS analysis; assay type: ADME, organism-based; outline: as §1
[5] = Volume of distribution in Sprague-Dawley rat at 1 mg/kg, iv or 3 mg/kg, po by LC-ESI-MS/MS analysis; assay type: ADME, organism-based; details: in vivo; outline: as §1
[6] = AUC (infinity) in Sprague-Dawley rat at 1 mg/kg, iv or 3 mg/kg, po by LC-ESI-MS/MS analysis; assay type: ADME, organism-based; details: in vivo; outline: as §1
[7] = Oral bioavailability in Sprague-Dawley rat at 3 mg/kg by LC-ESI-MS/MS analysis; assay type: ADME, organism-based; details: in vivo; outline: as §1
Cytochrome P450 3A4 [8] = molecular target: T2, Cytochrome P450 3A4 (Homo sapiens, UniProt P08684); assay: Inhibition of CYP3A4 (unknown origin) in the presence of midozolam; assay type: ADME
Cytochrome P450 3A4 [9] = molecular target: T2, Cytochrome P450 3A4; assay: Inhibition of CYP3A4 (unknown origin) in the presence of testosterone; assay type: ADME
Cytochrome P450 2D6 = Cytochrome P450 2D6 (Homo sapiens, UniProt P10635); assay: Inhibition of CYP2D6 (unknown origin); assay type: ADME
Cytochrome P450 2C9 = Cytochrome P450 2C9 (Homo sapiens, UniProt P11712); assay: Inhibition of CYP2C9 (unknown origin); assay type: ADME
Sequence of Cytochrome P450 2C9 (P11712 whole entry): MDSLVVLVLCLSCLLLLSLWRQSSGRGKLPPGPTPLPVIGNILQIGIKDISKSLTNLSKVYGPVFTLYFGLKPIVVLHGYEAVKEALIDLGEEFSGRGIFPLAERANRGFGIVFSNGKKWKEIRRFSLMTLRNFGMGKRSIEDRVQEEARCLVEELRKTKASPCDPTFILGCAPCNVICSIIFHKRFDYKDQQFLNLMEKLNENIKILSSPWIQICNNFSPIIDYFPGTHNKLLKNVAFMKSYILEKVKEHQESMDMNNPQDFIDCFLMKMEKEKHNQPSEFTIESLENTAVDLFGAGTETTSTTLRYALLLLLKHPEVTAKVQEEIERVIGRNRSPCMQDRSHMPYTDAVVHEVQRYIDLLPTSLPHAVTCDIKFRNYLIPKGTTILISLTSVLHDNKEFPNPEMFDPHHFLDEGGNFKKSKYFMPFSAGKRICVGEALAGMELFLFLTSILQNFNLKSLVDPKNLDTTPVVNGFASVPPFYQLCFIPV

T2 sequence (P08684 whole entry): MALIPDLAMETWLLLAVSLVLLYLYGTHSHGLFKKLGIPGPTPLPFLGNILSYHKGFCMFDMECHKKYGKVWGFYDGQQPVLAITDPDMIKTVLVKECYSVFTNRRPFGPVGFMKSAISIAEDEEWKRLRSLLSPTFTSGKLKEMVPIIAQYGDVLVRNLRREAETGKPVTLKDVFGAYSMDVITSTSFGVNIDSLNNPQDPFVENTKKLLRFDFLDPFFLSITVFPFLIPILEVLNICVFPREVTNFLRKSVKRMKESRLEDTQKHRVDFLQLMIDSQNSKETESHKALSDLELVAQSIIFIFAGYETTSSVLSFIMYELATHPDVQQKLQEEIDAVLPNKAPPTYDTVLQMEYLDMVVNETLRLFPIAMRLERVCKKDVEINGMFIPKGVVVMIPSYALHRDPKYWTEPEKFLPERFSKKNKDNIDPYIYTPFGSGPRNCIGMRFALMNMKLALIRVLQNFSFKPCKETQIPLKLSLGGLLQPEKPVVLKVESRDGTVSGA
Sequence of Cytochrome P450 2D6 (P10635 whole entry): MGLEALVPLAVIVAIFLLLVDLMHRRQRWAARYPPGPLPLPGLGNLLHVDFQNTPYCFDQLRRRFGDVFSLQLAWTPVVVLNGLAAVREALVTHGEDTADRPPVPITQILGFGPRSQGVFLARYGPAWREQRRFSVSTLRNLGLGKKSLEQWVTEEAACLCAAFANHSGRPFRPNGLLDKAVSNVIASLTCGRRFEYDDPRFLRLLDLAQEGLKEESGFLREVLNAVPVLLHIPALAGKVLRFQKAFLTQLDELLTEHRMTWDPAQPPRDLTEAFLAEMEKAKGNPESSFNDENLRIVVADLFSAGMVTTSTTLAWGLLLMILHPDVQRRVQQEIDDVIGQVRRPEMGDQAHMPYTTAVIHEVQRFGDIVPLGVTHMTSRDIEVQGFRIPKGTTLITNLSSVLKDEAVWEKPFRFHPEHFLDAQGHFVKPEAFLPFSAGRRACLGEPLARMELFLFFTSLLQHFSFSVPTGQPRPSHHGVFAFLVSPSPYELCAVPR

IC50 [1]: 110 nM
logD [2]: 5.7
Compound: Cc1cc(C)c2c(c1)[C@@H](N(Cc1cc(C(F)(F)F)cc(C(F)(F)F)c1)c1nnn(C)n1)CCCN2C[C@H]1CC[C@H](C(=O)O)CC1 [EVACETRAPIB]

IC50 [1]: 60 nM
half-life [3]: 4.6 h
clearance [4]: 10 mL/min/kg
Vd [5]: 2.35 L/kg
AUC(0-inf) [6]: 2.75 µM·h
bioavailability [7]: 35%
IC50 (Cytochrome P450 3A4 [8]): 2200 nM
IC50 (Cytochrome P450 3A4 [9]): > 50000 nM
IC50 (Cytochrome P450 2D6): > 30000 nM
IC50 (Cytochrome P450 2C9): 6600 nM
Compound: CC[C@@H]1C[C@H](N(Cc2cc(C(F)(F)F)cc(C(F)(F)F)c2)c2ncc(N3CCOCC3)cn2)C[C@H](CC)N1C(=O)OC(C)C

IC50 [1]: 771 nM
Compound: CC[C@@H]1C[C@H](N(Cc2cc(C(F)(F)F)cc(C(F)(F)F)c2)C(=O)OC)C[C@H](Cc2ccccc2)N1C(=O)OC(C)(C)C (racemic)

IC50 [1]: 240 nM
Compound: CC[C@@H]1C[C@H](N(Cc2cc(Cl)cc(C(F)(F)F)c2)c2ncc(Br)cn2)C[C@H](Cc2ccccc2)N1C(=O)OC(C)(C)C (racemic)

IC50 [1]: 160 nM
Compound: CC[C@@H]1C[C@H](N(Cc2cc(C(F)(F)F)cc(C(F)(F)F)c2)c2ncc(Br)cn2)C[C@H](Cc2ccccc2)N1C(=O)OC(C)(C)C (racemic)

IC50 [1]: 164 nM
Compound: CC[C@@H]1C[C@H](N(Cc2cc(C(F)(F)F)cc(C(F)(F)F)c2)c2ncc(N3CCOCC3)cn2)C[C@H](Cc2ccccc2)N1C(=O)OC(C)(C)C (racemic)

IC50 [1]: 1300 nM
Compound: CC[C@@H]1C[C@H](N(Cc2cc(C(F)(F)F)cc(C(F)(F)F)c2)C(=O)OC)C[C@H](CC)N1C(=O)OC(C)(C)C

IC50 [1]: 4100 nM
logD [2]: > 6
Compound: CCC(CC)CC1(C(=O)Nc2ccccc2SC(=O)C(C)C)CCCCC1 [DALCETRAPIB]

IC50 [1]: > 10000 nM
Compound: CC[C@@H]1C[C@H](N(Cc2cc(OC)cc(C(F)(F)F)c2)c2ncc(Br)cn2)C[C@H](Cc2ccccc2)N1C(=O)OC(C)(C)C (racemic)

IC50 [1]: 60 nM
half-life [3]: 7.4 h
clearance [4]: 1.67 mL/min/kg
Vd [5]: 0.7 L/kg
AUC(0-inf) [6]: 0.456 µM·h
bioavailability [7]: 3%
IC50 (Cytochrome P450 3A4 [8]): > 50000 nM
IC50 (Cytochrome P450 3A4 [9]): > 50000 nM
IC50 (Cytochrome P450 2D6): > 50000 nM
IC50 (Cytochrome P450 2C9): > 50000 nM
Compound: CC[C@@H]1C[C@H](N(Cc2cc(C(F)(F)F)cc(C(F)(F)F)c2)c2ncc(N3CCOCC3)cn2)C[C@H](Cc2ccccc2)N1C(=O)OC(C)(C)C
